Results from ChEMBL document CHEMBL4000163, “Pyrazole derived ultra-short antimicrobial peptidomimetics with potent anti-biofilm activity” (Eur J Med Chem, 2017).
Converted amounts (≈) assume the structure as drawn. The source made the active and inactive calls. The rule behind the calls is not given here.

Legend:
Staphylococcus aureus [1] = assay: Antimicrobial activity against Staphylococcus aureus KCTC 1621 incubated for 18 to 20 hrs by broth microdilution assay; type: functional; conditions: read-out: MIC100
How it was run: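 Broth microdilution in 1% peptone. Inoculum was 2 × 10⁶ CFU/mL mixed 1:1 with serial 2-fold peptide dilutions and incubated 18–20 h at 37 °C. Growth was read as absorbance at 600 nm; MIC is the lowest peptide concentration giving 100% growth inhibition.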

Pseudomonas aeruginosa [2] = assay: Potency index, ratio of LL-37 MIC100 to compound MIC100 for Pseudomonas aeruginosa KCTC 1637; type: functional
RAW264.7 [3] = assay: Cytotoxicity against mouse RAW264.7 cells up to 32 ug/mL after 2 days by MTT assay; type: cell-based; conditions: raw264.7, 48 h
How it was run: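 Cells in DMEM with 10% FBS seeded at 2×10^4 cells/well and incubated 24 h at 37 °C, 5% CO₂. Serial 2-fold peptide dilutions were added for 2 days, then MTT for 4 h. Formazan was dissolved in 20% SDS/0.01 M HCl and read at 570 nm. Survival is expressed as a percentage of untreated cells.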

Staphylococcus aureus [4] = assay: Antibacterial activity against methicillin resistant Staphylococcus aureus CCARM 3089 after 18 to 20 hrs by broth microdilution assay; type: functional; conditions: read-out: MIC100
How it was run: (§1)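 Broth microdilution in 1% peptone: bacteria at 2 × 10⁶ CFU/mL mixed 1:1 with serial 2-fold peptide dilutions, 18-20 h at 37 °C; growth read as absorbance at 600 nm. MIC taken as lowest concentration giving 100% growth inhibition.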

Staphylococcus aureus [5] = assay: Antibacterial activity against methicillin resistant Staphylococcus aureus CCARM 3095 after 18 to 20 hrs by broth microdilution assay; type: functional; conditions: read-out: MIC100; how it was run: as §1
Pseudomonas aeruginosa [6] = assay: Antibacterial activity against multidrug-resistant Pseudomonas aeruginosa CCARM 2095 after 18 to 20 hrs by broth microdilution assay; type: functional; conditions: read-out: MIC100; how it was run: as §1
Enterococcus faecium [7] = assay: Antibacterial activity against vancomycin-resistant Enterococcus faecium ATCC 51559 after 18 to 20 hrs by broth microdilution assay; type: functional; conditions: read-out: MIC100; how it was run: as §1
Enterococcus faecium [8] = assay: Potency index, ratio of melittin MIC100 to compound MIC100 for vancomycin-resistant Enterococcus faecium ATCC 51559; type: functional
Escherichia coli [9] = assay: Antimicrobial activity against Escherichia coli KCTC 1682 in presence of NaCl; type: functional
How it was run: (§2)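 MIC in LB medium with added 150 mM NaCl, 1 mM MgCl₂ or 2.5 mM CaCl₂. Inoculum of 2 × 10⁶ CFU/mL with peptide. Otherwise as the broth microdilution MIC assay; MIC is the lowest concentration giving 100% growth inhibition.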

Staphylococcus aureus [10] = assay: Antimicrobial activity against Staphylococcus aureus KCTC 1621 in presence of MgCl2; type: functional
How it was run: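 MIC by microdilution with 2 × 10⁶ CFU/ml S. aureus KCTC 1621 in LB medium supplemented with physiological salt: 150 mM NaCl, 1 mM MgCl₂ or 2.5 mM CaCl₂; growth inhibition endpoint as in the standard MIC assay.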

Escherichia coli [11] = assay: Antimicrobial activity against Escherichia coli KCTC 1682 in presence of CaCl2; type: functional; how it was run: as §2
Escherichia coli [12] = assay: Induction of outer membrane permeabilization in Escherichia coli KCTC 1682 assessed as NPN uptake by spectrofluorophotometric analysis; type: functional
How it was run: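 E. coli KCTC 1682 at OD600 0.05 in 5 mM HEPES pH 7.2 with 5 mM KCN; NPN 10 µM final, background fluorescence recorded (ex 350, em 420 nm). Peptide aliquots at various concentrations added and fluorescence followed over time until no further rise.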

Staphylococcus aureus [13] = assay: Induction of cytoplasmic membrane depolarization in Staphylococcus aureus KCTC 1621 assessed as loss of membrane potential after 1 hr by DiSC3(5) dye based fluorescence assay; type: functional
Escherichia coli [14] = assay: Antimicrobial activity against Escherichia coli KCTC 1682 assessed as disruption of bacterial cell membrane at 2 times MIC after 1 hr by transmission electron microscopy; type: functional
How it was run: (§3)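 Bacteria at 2×10^7 CFU/mL in LB, washed three times in PBS. Peptide in PBS was added to a final 2 × MIC and incubated 1 h at 37 °C. Pelleted cells were resuspended in PBS, applied to glow-discharged carbon-film grids, negatively stained with 1% uranyl acetate for 1 min, and imaged by TEM at 120 kV.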

Staphylococcus aureus [15] = assay: Antimicrobial activity against Staphylococcus aureus KCTC 1621 assessed as cell membrane damage at 2 times MIC after 1 hr by transmission electron microscopy; type: functional; how it was run: as §3
RAW264.7 [16] = assay: Antiinflammatory activity in mouse RAW264.7 cells assessed as inhibition of LPS-induced nitric oxide production at 16 ug/mL after 24 hrs by Griess method; type: functional; conditions: RAW264.7, 24 h
How it was run: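 RAW264.7 macrophages (5×10^5 cells/mL) stimulated with LPS (20 ng/mL), with or without peptide, for 24 h. Supernatants were mixed 1:1 with Griess reagent (1% sulfanilamide, 0.1% naphthylethylenediamine, 2% phosphoric acid) for 10 min at room temperature, read at 540 nm, and quantified against an NaNO₂ standard curve. Mean ± SEM of technical triplicates, ANOVA with Bonferroni post-test.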

RAW264.7 [17] = assay: Antiinflammatory activity in mouse RAW264.7 cells assessed as inhibition of LPS-induced TNFalpha mRNA expression at 16 ug/mL after 3 hrs by RT-PCR method; type: functional, cell-based
How it was run: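 RAW264.7 cells plated at 5×10^5 cells/well and cultured overnight. They were stimulated with 20 ng/mL LPS, with or without peptide, in DMEM with 10% bovine serum, for 3 h (TNF-α) or 6 h (iNOS). Total RNA was reverse-transcribed with oligo(dT)15 primers and amplified for 30 cycles (annealing 55 °C). mRNA was analysed by PCR.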

Pseudomonas aeruginosa [18] = assay: Potency index, ratio of melittin MIC100 to compound MIC100 for Pseudomonas aeruginosa KCTC 1637; type: functional
Staphylococcus aureus [19] = assay: Potency index, ratio of melittin MIC100 to compound MIC100 for methicillin resistant Staphylococcus aureus CCARM 3090; type: functional
Escherichia coli [20] = assay: Antimicrobial activity against Escherichia coli KCTC 1682 using 4 hrs trypsin incubated compound measured after overnight incubation by radial diffusion assay; type: functional
How it was run: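 Radial diffusion: mid-log cells (2×10^6 CFU/ml in LB) in 0.7% agarose. Peptide stock (10 mg/mL) added to trypsin in PBS (0.2 µg/mL), 4 h at 37 °C, stopped by liquid-nitrogen freezing; 10 µL on paper discs on the plates, overnight at 37 °C. Clearance-zone diameters measured.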

RAW264.7 [21] = assay: Antiinflammatory activity in mouse RAW264.7 cells assessed as inhibition of LPS-induced TNF-alpha production preincubated with cells followed by LPS addition measured after 6 hrs by ELISA; type: functional, cell-based
How it was run: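 RAW264.7 cells seeded at 5 × 10⁴ cells/well, left overnight, then given peptide at 37 °C. Unbound peptide was washed off with PBS (five washes) before LPS (20 ng/mL) was added for 6 h at 37 °C. TNF-α in the samples was measured by mouse ELISA. Mean ± SEM of technical triplicates, one-way ANOVA with Bonferroni post-test.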

[22] = Therapeutic index, ratio of MHC for sheep RBC to geometric mean of MICs for four bacterial strains
[23] = as above; remark: listed apart in the source

With `N=C(N)NCCC[C@H](NC(=O)c1nn(CCc2cccc3ccccc23)cc1NC(=O)[C@H](CCCNC(=N)N)NC(=O)c1nn(CCc2cccc3ccccc23)cc1N)C(N)=O` the MIC (Staphylococcus aureus [1]) was 4 µg/mL (≈ 4.67 µM), the Ratio (Pseudomonas aeruginosa [2]) was 8 and the Activity (RAW264.7 [3]) was “Non-Toxic”. For the same molecule, the MIC (Staphylococcus aureus [4]) was 8 µg/mL (≈ 9.35 µM), the MIC (Staphylococcus aureus [5]) was 4 µg/mL (≈ 4.67 µM) and the MIC (Pseudomonas aeruginosa [6]) was 8 µg/mL (≈ 9.35 µM). The MIC (Enterococcus faecium [7]) was 8 µg/mL (≈ 9.35 µM), the Ratio (Enterococcus faecium [8]) was 2 and the MIC (Escherichia coli [9]) was 32 µg/mL. For the same molecule, the MIC (Staphylococcus aureus [10]) was 8 µg/mL, the MIC (Escherichia coli [11]) was 32 µg/mL and the Activity (Escherichia coli [12]) was “Dose-dependent effect”. The Activity (Staphylococcus aureus [13]) was “Active”, the Activity (Escherichia coli [14]) was “Active” and the Activity (Staphylococcus aureus [15]) was “Active”. For the same molecule, the inhibition at 16 µg/mL (RAW264.7 [16]) was over 85%, the inhibition (RAW264.7 [17]) was “Active” and the Ratio (Pseudomonas aeruginosa [18]) was 4. The Ratio (Staphylococcus aureus [19]) was 2 - 4, the Activity (Escherichia coli [20]) was “Active” and the inhibition (RAW264.7 [21]) was “Dose-dependent effect”. For the same molecule, the TI [22] was 53.9 and the TI [23] was 53.9.
